The source made the active and inactive calls. The calls are words filed in the database; no cut-off is given here.
How the values were obtained:
[1] = Cytotoxicity against patient-derived JK2 cells assessed as reduction in cell viability after 3 days by Alamar blue assay; type: functional, cell-based; details: Homo sapiens, JK2, 72 h
How it was run: (§1)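 The patient-derived glioblastoma lines were grown as stem cells under defined conditions to keep the phenotype and genotype of the resected tumours. Viability after treatment was read with Alamar blue.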

A 172 [2] = assay: Antiinvasive activity in human A172 cells assessed as velocity of invasion at 1 uM measured up to 20 hrs by matrigel assay (reference value: 2659 to 3047 micrometer/hr); type: functional
Homo sapiens = species: Homo sapiens; assay: Inhibition of tubulin (unknown origin) polymerization
A 172 [3] = assay: Antimigratory activity in human A172 cells assessed as velocity of migration at 10 uM measured up to 20 hrs by wound scratch assay (reference value: 2650 to 3123 micrometer/hr); type: functional
How it was run: (§2)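 Wound-healing migration assay: cell movement across the wound is measured as velocity (µm/h). Compounds were tested at 0, 1.0, 5.0 and 10.0 µM. Values are mean ± SEM of 3 independent experiments.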

A 172 [4] = assay: Antiinvasive activity in human A172 cells assessed as velocity of invasion at 5 uM measured up to 20 hrs by matrigel assay (reference value: 2659 to 3047 micrometer/hr); type: functional
U-251 [5] = assay: Antimigratory activity in human U251 cells assessed as velocity of migration at 5 uM measured up to 20 hrs by wound scratch assay (reference value: 2159 to 2653 micrometer/hr); type: functional; how it was run: as §2
[6] = molecular target: Mitogen-activated protein kinase 14 (Homo sapiens) (UniProt Q16539); assay: Stabilization of MAPK p38alpha in human U251 cell lysate at 10 uM preincubated for 1 hr followed by incubation at 40 to 70 degreeC for 3 mins by cellular thermal shift assay
[7] = molecular target: Dual specificity tyrosine-phosphorylation-regulated kinase 1A (Homo sapiens, UniProt Q13627); assay: Stabilization of DYRK1A in human U251 cell lysate at 10 uM preincubated for 1 hr followed by incubation at 40 to 70 degreeC for 3 mins by cellular thermal shift assay
[8] = molecular target: Dual specificity protein kinase CLK1 (Homo sapiens, UniProt P49759); assay: Stabilization of CLK1 in human U251 cell lysate at 10 uM preincubated for 1 hr followed by incubation at 40 to 70 degreeC for 3 mins by cellular thermal shift assay
U-251 [9] = assay: Cytotoxicity against human U251 cells assessed as reduction in cell viability after 3 days by Alamar blue assay; type: functional, cell-based; details: U-251, 72 h
U-251 [10] = assay: Antimigratory activity in human U251 cells at 5 uM measured up to 20 hrs by wound scratch assay; type: functional; details: U-251, 20 h; how it was run: as §2
[11] = Antimigratory activity in patient-derived RN1 cells assessed as velocity of migration at 10 uM measured up to 20 hrs by wound scratch assay (reference value: 937 to 1174 micrometer/hr); type: functional, Homo sapiens; how it was run: as §2
A 172 [12] = assay: Antimigratory activity in human A172 cells assessed as velocity of migration at 1 uM measured up to 20 hrs by wound scratch assay (reference value: 2650 to 3123 micrometer/hr); type: functional; how it was run: as §2
[13] = Antimigratory activity in patient-derived RN1 cells at 5 uM measured up to 20 hrs by wound scratch assay; type: functional; details: Homo sapiens, RN1, 20 h; how it was run: as §2
[14] = Cytotoxicity against patient-derived RN1 cells assessed as reduction in cell viability after 3 days by Alamar blue assay; type: functional, cell-based; details: Homo sapiens, RN1, 72 h; how it was run: as §1
U-251 [15] = assay: Antiinvasive activity in human U251 cells assessed as velocity of invasion at 10 uM measured up to 20 hrs by matrigel assay (reference value: 1151 to 1710 micrometer/hr); type: functional
A 172 [16] = assay: Cytotoxicity against human A172 cells assessed as reduction in cell viability after 3 days by Alamar blue assay; type: functional, cell-based; details: A 172, 72 h

Chain of Dual specificity protein kinase CLK1 (P49759 whole entry, looked up): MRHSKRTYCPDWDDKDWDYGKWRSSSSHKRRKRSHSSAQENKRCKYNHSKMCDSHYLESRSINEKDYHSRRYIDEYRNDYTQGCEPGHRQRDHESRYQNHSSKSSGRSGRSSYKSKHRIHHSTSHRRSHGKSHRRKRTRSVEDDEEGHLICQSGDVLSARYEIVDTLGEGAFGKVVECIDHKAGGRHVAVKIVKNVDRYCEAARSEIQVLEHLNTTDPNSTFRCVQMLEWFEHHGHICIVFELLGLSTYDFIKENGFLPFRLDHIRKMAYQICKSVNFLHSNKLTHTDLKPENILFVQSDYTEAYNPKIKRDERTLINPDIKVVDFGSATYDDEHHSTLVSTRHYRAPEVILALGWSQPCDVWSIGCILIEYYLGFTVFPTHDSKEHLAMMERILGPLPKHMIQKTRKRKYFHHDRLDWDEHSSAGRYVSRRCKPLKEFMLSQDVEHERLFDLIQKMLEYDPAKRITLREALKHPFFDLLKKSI
Chain of Mitogen-activated protein kinase 14 (Homo sapiens) (Q16539 whole entry): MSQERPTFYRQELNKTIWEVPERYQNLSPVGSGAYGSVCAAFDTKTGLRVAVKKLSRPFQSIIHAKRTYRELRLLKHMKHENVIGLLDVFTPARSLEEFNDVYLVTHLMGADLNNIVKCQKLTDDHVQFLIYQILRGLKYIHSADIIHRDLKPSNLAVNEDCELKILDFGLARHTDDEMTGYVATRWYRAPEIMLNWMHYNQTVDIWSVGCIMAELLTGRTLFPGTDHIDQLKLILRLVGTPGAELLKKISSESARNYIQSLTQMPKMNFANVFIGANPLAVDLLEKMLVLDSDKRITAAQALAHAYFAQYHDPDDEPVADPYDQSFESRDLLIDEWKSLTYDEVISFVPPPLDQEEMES

inhibition (Homo sapiens): inactive | Activity [6]: inactive | Activity [7]: Active | Activity [8]: Active
SMILES: Nc1ccc(-c2cnc3[nH]cc(-c4ccc(O)cc4)c3c2)cc1
EC50 [1]: 8 µM | Activity (A 172 [2]): 2675 um/hr | Activity (A 172 [3]): 131 um/hr | Activity (A 172 [4]): 1538 um/hr | Activity (U-251 [5]): 127 um/hr | EC50 (U-251 [9]): 1.6 to 4.6 µM | inhibition at 5 µM (U-251 [10]): > 75% | Activity [11]: 208 um/hr | Activity (A 172 [12]): 2828 um/hr | inhibition at 5 µM [13]: > 75% | EC50 [14]: 1.1 µM | Activity (U-251 [15]): -149 um/hr | EC50 (A 172 [16]): 1.6 to 4.6 µM
